Values after ≈ are worked out from the molar mass of the structure shown. “Also recorded” adds a separate entry of the source.
What was measured:
Format in all cases: cell-based
[1] = system: MCF-7 breast cancer cells; assay: MTT viability assay, MCF-7; settings: Homo sapiens, MCF7, 48 h, read-out: Anticancer activity (IC50 ± SD) MCF-7
PKCα = PKCα (Homo sapiens, UniProt P17252); assay: Immunoblotting to detect PKCα translocation from cytosol to plasma membrane; settings: MDAMB-231, compound at IC50, 30 minutes, cytosolic PKCα normalized to 100%
MDAMB-231 cells = assay: DNA fragmentation
caspase-9 = assay: Caspase-9 activity assay; settings: MDAMB-231, compound at IC50, 24 hours, vs untreated
caspase-3 = assay: Caspase-3 activity assay; settings: MDAMB-231, compound at IC50, 24 hours, vs untreated
cytochrome c = assay: Mitochondrial cyt c release, immunofluorescence; settings: MDAMB-231, compound at IC50, 24 hours
Outline: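 Mitochondria were labelled with MitoTracker Red (200 nM, 45 min), and cytochrome c was immunostained with an anti-cyt c antibody followed by FITC anti-mouse secondary (4 h, 37 °C). Coverslips were mounted and examined by fluorescence microscopy for cyt c relocation.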

IC50 [1]: 5 ± 0.8 µg/mL (≈ 13.6 µM)
translocation of PKC from cytosol to the plasma membrane (PKCα): 17%±1.9%
Compound: COc1cc(/C=C/C(=O)CC(=O)/C=C/c2ccc(O)c(OC)c2)ccc1O [Curcumin]
genomic DNA fragmentation (MDAMB-231 cells; MDAMB-231, compound at IC50, 12 hours, agarose gel): produced distinct DNA fragments; also recorded: showed DNA fragments of different sizes
genomic DNA fragmentation in presence of NAC (MDAMB-231 cells; MDAMB-231 preincubated with NAC (5 mM)): intact gDNA with no visible appearance of DNA fragments
increase in caspase-9 activity (caspase-9): 35%
increase in caspase-3 activity (caspase-3): 65%
release of cyt c from mitochondria to cytosol (cytochrome c): release of cyt c
